{
  "source": "ChEMBL document CHEMBL4359883",
  "about": "“4(1H)-quinolone derivatives overcome acquired resistance to anti-microtubule agents by targeting the colchicine site of β-tubulin” (Eur J Med Chem, 2019)",
  "key": {"MDA-MB-231 [1]": {"test_system": "MDA-MB-231", "test": "Antitumour activity against human MDA-MB-231 cells xenografted in Balb/c mouse assessed as […] at 8 mg/kg, ip administered three times per week and measured on day 35 (reference value: 218 +/- 20.9 mm3)", "format": "functional", "outline": "(§1)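 MDA-MB-231 tumours established in the right flank of 6-week-old BALB/c nude mice. Compound dissolved in DMSO was given ip three times weekly, with a DMSO vehicle group. Tumour volume calculated as 0.5W²L, measured before each dose and compared on day 35.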"}, "Homo sapiens": {"organism": "Homo sapiens", "test": "Induction of mitotic arrest in human KBtax cells assessed as increase in p-HH3 expression at 30 to 60 nM after 24 hrs by immunoblotting analysis", "format": "functional, cell-based"}, "NCI-H1975 [2]": {"test_system": "NCI-H1975", "test": "Antitumour activity against human NCI-H1975 cells xenografted in Balb/c mouse assessed as tumour size at 4 mg/kg, ip administered three times per week and measured on day 21 (reference value: 2153 +/- 126.3 mm3)", "format": "functional", "outline": "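H1975 tumours grown in the right flank of 6-week-old BALB/c nude mice. DMSO vehicle or 4 or 8 mg/kg compound in DMSO given ip three times weekly. Tumour volume calculated as 0.5W²L before each dose and compared on day 21.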"}, "[3]": {"test": "Toxicity in Balb/c mouse xenografted with human KBtax cells assessed as effect on body mass at 8 mg/kg, ip administered 3 times per week and measured after 21 days", "format": "organism-based", "conditions": "in vivo, 504 h", "outline": "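KBtax cells (1×10^7) injected subcutaneously into right flank of 6-week-old BALB/c nude mice; after tumor establishment, compounds dissolved in DMSO given intraperitoneally three times a week for 21 days alongside DMSO vehicle group (n = 5 per group). Body mass recorded before each dose.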"}, "NCI-H1975 [4]": {"test_system": "NCI-H1975", "test": "Induction of apoptosis in human NCI-H1975 cells assessed as increase in cyclin B1 expression at 25 to 50 nM after 24 hrs by immunoblotting analysis", "format": "functional, cell-based"}, "Tubulin (Homo sapiens)": {"target": "Tubulin (Homo sapiens) (UniProt P68371+Q9H4B7+P0DPH7+P68366+Q13509+Q71U36+P04350+Q3ZCM7+P07437+P68363+Q9BQE3+Q6PEY2+Q13885+Q9BVA1+Q9BUF5)", "test": "Inhibition of microtubule polymerization in human KBtax cells at 30 nM after 6 hrs by DAPI staining based scanning confocal microscopic analysis", "format": "cell-based", "outline": "(§2)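 Cells exposed for 6 h, fixed in 3.7% paraformaldehyde, permeabilized with 0.1% Triton X-100. Stained with anti-α-tubulin (1:1000) overnight at 4 °C, FITC secondary 1 h at 37 °C, nuclei counterstained with DAPI. Imaged by confocal laser scanning microscopy.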"}, "NCI-H1975 [5]": {"test_system": "NCI-H1975", "test": "Induction of apoptosis in human NCI-H1975 cells assessed as increase in p-HH3 expression at 25 to 50 nM after 24 hrs by immunoblotting analysis", "format": "functional, cell-based"}, "MDA-MB-231 [6]": {"test_system": "MDA-MB-231", "test": "Antitumour activity against human MDA-MB-231 cells xenografted in Balb/c mouse assessed as tumour size at 4 mg/kg, ip administered three times per week and measured on day 35 (reference value: 218 +/- 20.9 mm3)", "format": "functional", "outline": "as §1"}, "[7]": {"test": "Toxicity in Balb/c mouse xenografted with human KBtax cells assessed as serum AST level at 8 mg/kg, ip administered 3 times per week and measured after 21 days (reference value: 94.2 +/- 12.5 IU/L)", "format": "organism-based", "conditions": "in vivo, 504 h"}, "NCI-H1975 [8]": {"test_system": "NCI-H1975", "test": "Induction of mitotic arrest in human NCI-H1975 cells assessed as increase in cyclin B1 expression at 40 to 80 nM after 24 hrs by immunoblotting analysis", "format": "functional, cell-based"}, "CL1-0 [9]": {"test_system": "CL1-0", "test": "Induction of mitotic arrest in human CL1-0 cells assessed as increase in cyclin B1 expression at 20 to 40 nM after 24 hrs by immunoblotting analysis", "format": "functional, cell-based"}, "CL1-0 [10]": {"test_system": "CL1-0", "test": "Antiproliferative activity against human CL1-0 cells assessed as reduction in colony formation after 14 days by crystal violet staining based assay", "format": "functional, cell-based", "outline": "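Seeded at 1000 cells/well, cultured overnight, then treated with 12.5–200 nM for 14 days. Colonies fixed in 3.7% paraformaldehyde, stained with 0.04% crystal violet and dissolved in DMSO, then absorbance read at 590 nm. Mean ± SD.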"}, "OVCAR-3": {"test_system": "OVCAR-3", "test": "Antiproliferative activity against human OVCAR3 cells assessed as reduction in cell viability after 72 hrs by MTS assay", "format": "functional, cell-based", "conditions": "OVCAR-3, 72 h", "outline": "(§3)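 Cells plated at 2000/well, cultured overnight, then exposed to a range of compound concentrations for 72 h. MTS reagent added for 1–4 h at 37 °C and absorbance read at 490 nm. Cultured in RPMI 1640 or DMEM with 10% heat-inactivated FBS under 5% CO2. Data are the mean of three determinations.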"}, "[11]": {"test": "Antiproliferative activity against human 82T cells assessed as reduction in cell viability after 72 hrs by MTS assay", "format": "functional, cell-based", "outline": "as §3"}, "PC-9": {"test_system": "PC-9", "test": "Antiproliferative activity against human PC9 cells assessed as reduction in cell viability after 72 hrs by MTS assay", "format": "functional, cell-based", "conditions": "PC-9, 72 h", "outline": "as §3"}, "NCI-H1975 [12]": {"test_system": "NCI-H1975", "test": "Induction of morphological changes in human NCI-H1975 cells assessed as disruption of mitotic spindle arrangement at 40 nM after 6 hrs by DAPI staining based DAPI staining based confocal microscopic analysis", "format": "functional, cell-based", "outline": "as §2"}, "NCI-H1975 [13]": {"test_system": "NCI-H1975", "test": "Induction of apoptosis in human NCI-H1975 cells assessed as cleaved caspase 9 after 24 hrs by immunoblotting analysis", "format": "functional, cell-based"}, "NCI-H1975 [14]": {"test_system": "NCI-H1975", "test": "Induction of mitotic arrest in human NCI-H1975 cells assessed as cyclin A at 40 to 80 nM after 24 hrs by immunoblotting analysis", "format": "functional, cell-based"}, "[15]": {"target": "T1, Tubulin alpha (Homo sapiens) (UniProt P0DPH7+P68366+Q71U36+P68363+Q9BQE3+Q6PEY2+A6NHL2+Q9NY65)", "test": "Induction of microtubule depolymerization in human CL1-0 cells assessed as increase in alpha tubulin soluble form by immunoblot analysis", "format": "cell-based", "outline": "(§4)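 Lysate spun at 16,000 rpm for 15 min at room temperature. Soluble (monomer) and particulate (polymer) fractions immunoblotted for α-tubulin.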"}, "NCI-H1975 [16]": {"test_system": "NCI-H1975", "test": "Cell cycle arrest in human NCI-H1975 cells assessed as increase in cell population at sub-G1 phase after 24 hrs by propidium iodide-staining based flow cytometry", "format": "functional", "outline": "(§5)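 Cells treated for 24 h, then trypsinized and fixed overnight in ice-cold 70% ethanol. Stained for 30 min with propidium iodide (10 µg/mL) plus RNase (20 µg/mL), and DNA content measured by flow cytometry. Mean ± SD.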"}, "CL1-0 [17]": {"test_system": "CL1-0", "test": "Cell cycle arrest in human CL1-0 cells assessed as increase in cell population at sub-G1 phase after 24 hrs by propidium iodide-staining based flow cytometry", "format": "functional", "outline": "as §5"}, "SAS": {"test_system": "SAS", "test": "Antiproliferative activity against human SAS cells assessed as reduction in cell viability after 72 hrs by MTS assay", "format": "functional, cell-based", "outline": "as §3"}, "[18]": {"target": "T1, Tubulin alpha (Homo sapiens)", "test": "Induction of microtubule depolymerization in human NCI-H1975 cells assessed as increase in alpha tubulin soluble form by immunoblot analysis", "format": "cell-based", "outline": "as §4"}, "[19]": {"target": "Tubulin beta (Homo sapiens) (UniProt P68371+Q9H4B7+Q13509+P04350+Q3ZCM7+P07437+Q13885+Q9BVA1+Q9BUF5+A6NNZ2)", "test": "Binding affinity to beta tubulin in human NCI-H1975 cells incubated for overnight by immunoblotting based pull down assay", "format": "cell-based", "outline": "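H1975 lysate in RIPA buffer with protease inhibitors incubated overnight at 4 °C with compound-conjugated magnetic beads or control beads. Beads washed five times with PBS, and bound proteins detected by SDS-PAGE immunoblotting with ECL.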"}, "NCI-H1975 [20]": {"test_system": "NCI-H1975", "test": "Induction of apoptosis in human NCI-H1975 cells assessed as bax protein expression after 24 hrs by immunoblotting analysis", "format": "functional, cell-based"}},
  "note": "Active and inactive are the calls of the source. The rule behind the calls is not given here.",
  "data": [
    {"smiles": "CCOC(=O)c1ccc2[nH]c(-c3cccc(F)c3)cc(=O)c2c1", "values": [
      {"measurement": "Activity", "setting": "MDA-MB-231 [1]", "value": 73.6, "unit": "mm3"},
      {"measurement": "Activity", "setting": "Homo sapiens", "value": "Active"},
      {"measurement": "Activity", "setting": "NCI-H1975 [2]", "value": 1333, "unit": "mm3"},
      {"measurement": "Activity", "setting": "[3]", "value": "Non-Toxic"},
      {"measurement": "Activity", "setting": "NCI-H1975 [4]", "value": "Active"},
      {"measurement": "inhibition", "setting": "Tubulin (Homo sapiens)", "value": "Active"},
      {"measurement": "Activity", "setting": "NCI-H1975 [5]", "value": "Active"},
      {"measurement": "Activity", "setting": "MDA-MB-231 [6]", "value": 105, "unit": "mm3"},
      {"measurement": "Activity", "setting": "[7]", "value": 120.7, "unit": "IU/L"}
    ]},
    {"smiles": "CCOC(=O)c1ccc2nc(-c3ccccc3)cc(O)c2c1", "values": [
      {"measurement": "Activity", "setting": "NCI-H1975 [8]", "value": "Active"},
      {"measurement": "Activity", "setting": "CL1-0 [9]", "value": "Active"},
      {"measurement": "Activity", "setting": "CL1-0 [10]", "value": "Active"},
      {"measurement": "IC50", "setting": "OVCAR-3", "value": 28, "unit": "nM"},
      {"measurement": "IC50", "setting": "[11]", "value": 35, "unit": "nM"},
      {"measurement": "IC50", "setting": "PC-9", "value": 17, "unit": "nM"},
      {"measurement": "Activity", "setting": "NCI-H1975 [12]", "value": "Active"},
      {"measurement": "Activity", "setting": "NCI-H1975 [13]", "value": "Dose-dependent effect"},
      {"measurement": "Activity", "setting": "NCI-H1975 [14]", "value": "inactive"},
      {"measurement": "Activity", "setting": "[15]", "value": "Active"},
      {"measurement": "Activity", "setting": "NCI-H1975 [16]", "value": "Dose-dependent effect"},
      {"measurement": "Activity", "setting": "CL1-0 [17]", "value": "Dose-dependent effect"},
      {"measurement": "IC50", "setting": "SAS", "value": 78, "unit": "nM"},
      {"measurement": "Activity", "setting": "[18]", "value": "Active"},
      {"measurement": "Activity", "setting": "[19]", "value": "Active"},
      {"measurement": "Activity", "setting": "NCI-H1975 [20]", "value": "Dose-dependent effect"}
    ]}
  ]
}
